Experimental data pooled from the literature.
Protocols differ between the studies behind these lines.
Target: Mitogen-activated protein kinase 4 (MAPK4, Homo sapiens, UniProt P31152)

| SMILES | effect on | method | tested at | remaining binding [%] |
| --- | --- | --- | --- | --- |
| CC1CCCN1c1nccc(-c2cnn3ncccc23)n1 (stereo not drawn) | binding | – | 1 µM | 100 |
| CCCOc1ccc([C@H]2[C@H](C(=O)O)[C@@H](c3ccc4c(c3)OCO4)CN2CC(=O)Nc2c(CC)cccc2CC)cc1 | cell-free assay | competition with immobilised ligand | 1 µM | 93 |
| N[C@H]1CCN(c2nccc(-c3cnn4ncccc34)n2)C1 | binding | – | 1 µM | 100 |
| c1ccc(N2CCN(Cc3nc4ccccc4[nH]3)CC2)nc1 | binding | competition with immobilised ligand | 1 µM | 100 |
| COc1ncc2cc3ccccc3nc2c1C#N | cell-free assay | competition with immobilised ligand | 5 µM | 100 |
| CCN1CCN(Cc2ccc(C(=O)Nc3ccc(C)c(Oc4ccc5c(c4)CC(=O)N5)c3)cc2C(F)(F)F)CC1 | binding | competition with immobilised ligand | 1 µM | 100 |
| CCS(=O)(=O)c1cc2cc(C[C@](O)(CC(C)(C)c3ccc(F)cc3C(N)=O)C(F)(F)F)[nH]c2cn1 | cell-free assay | competition with immobilised ligand | 1 µM | 100 |
| COc1cnc(Nc2cccc(S(N)(=O)=O)c2)nc1N1CCN(c2ccccc2)C(=O)C1 | binding | competition with immobilised ligand | 1 µM | 99 |
| Nc1ncc2c(n1)-c1c([nH]c3ccc(C#CC4CC4)cc13)CCCC2 | binding | competition with immobilised ligand | 1 µM | 96 |
| C[C@@H]1CCN(c2nccc(-c3cnn4ncccc34)n2)C1 | binding | – | 1 µM | 100 |
| O=C(Nc1c[nH]nc1C(=O)NC1CCNCC1)c1cc(F)cc(F)c1 | binding | competition with immobilised ligand | 1 µM | 100 |
| CO[C@@H](C)c1c(Nc2ccc([C@@H](N(C)C(=O)C3CCS(=O)(=O)CC3)C(F)(F)F)cc2)cnc2cc(Cl)nn12 | cell-free assay | competition with immobilised ligand | 1 µM | 100 |
| FC(F)(F)Oc1cccc(-c2cnc3ccc(-c4ccncc4)nn23)c1 | cell-free assay | competition with immobilised ligand | 5 µM | 100 |
| O=C(c1ccc(Nc2ncc(Cl)c(-c3ccc(Cl)s3)n2)cc1)N1CCC(N2CCCC2)CC1 | binding | competition with immobilised ligand | 1 µM | 0.3 |
| CCOCCn1cc(C(=O)Nc2ccc(-n3nc(-c4cccnc4)cc3C(F)(F)F)cn2)ccc1=O | cell-free assay | competition with immobilised ligand | 1 µM | 100 |
| CN(CCCC(F)(F)F)c1nccc(-c2cnn3ncccc23)n1 | binding | – | 1 µM | 100 |
| CS(=O)(=O)N1CCCC(NC(=O)[C@H](CCC2CCCCC2)NC(=O)c2ccc(CNC(=O)c3cnc4ccccn34)cc2)C1 (stereo partly drawn) | cell-free assay | competition with immobilised ligand | 0.1 µM | 100 |
| Cc1cnn2ncc(-c3ccnc(N(C)C)n3)c2c1 | binding | – | 1 µM | 94 |
| O=C(NCCCN1CCOCC1)c1ccc(Nc2nccc(-c3cc4ccccc4s3)n2)cc1 | binding | competition with immobilised ligand | 1 µM | 88 |
| CN(C)c1nccc(-c2cnn3ncccc23)n1 | binding | – | 1 µM | 100 |
| Cc1cnc(Nc2ccc(C(=O)N3CCC(N4CCCC4)CC3)cc2)nc1-c1cc2ccccc2s1 | binding | competition with immobilised ligand | 1 µM | 39 |
